From ChEMBL document CHEMBL1123456, “A novel class of conformationally restricted heterocyclic muscarinic agonists” (J Med Chem, 1986)

What was measured:
[1] = target: Muscarinic acetylcholine receptor; test: In vitro antagonistic activity against peripheral Muscarinic acetylcholine receptor in guinea pig ileum as inhibition of acetylcholine induced muscle contraction; format: functional, tissue-based
Method in brief: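 Guinea pigs were killed by a blow to the head and exsanguinated. A 30 mm ileum segment was held isotonically in Tyrode solution at 37 °C in an organ bath. IC50 was obtained by log probit analysis.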

[2] = Dissociation constant (pKa); format: physicochemical
Method in brief: (§1)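 pKa values measured in water at 25 °C by a previously published method.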

[3] = target: Muscarinic acetylcholine receptor; test: Inhibition of binding of radioactive N-propylbenzilycholine mustard ([3H]-PrBCM) to rat brain membranes; format: cell membranes, Membrane
[4] = pKa value is determined; format: physicochemical; method in brief: as §1

CC(C)COc1noc2c1CNCC2.Cl
IC50 [1]: 49 µM
pKa [2]: 7.7
IC50 [3]: > 50 µM

CCOc1noc2c1CN(C)CC2.Cl
pKa [2]: 6.6
IC50 [3]: 2.4 µM

C#CCOc1noc2c1CNCC2.Cl
pKa [2]: 7.6
IC50 [3]: 5.8 µM

CC#CCOc1noc2c1CNCC2.Cl
pKa [2]: 7.6
IC50 [3]: 5.2 µM

C/C=C/COc1noc2c1CNCC2.Cl
IC50 [1]: > 50 µM
pKa [2]: 7.7
IC50 [3]: 14 µM

CCN1CCc2onc(OC)c2C1.Cl
pKa [2]: 7
IC50 [3]: 15 µM

COc1noc2c1CNCC2.Cl
pKa [4]: 7.5
IC50 [3]: 45 µM

COc1noc2c1CN(C)CC2.Cl
pKa [2]: 6.6
IC50 [3]: 27 µM

C=CCOc1noc2c1CNCC2.Cl
pKa [2]: 7.5
IC50 [3]: 9.6 µM

CCCCOc1noc2c1CNCC2.Cl
IC50 [1]: > 50 µM
pKa [2]: 7.6
IC50 [3]: 15 µM

COc1noc2c1CN(Cc1ccccc1)CC2.Cl
IC50 [1]: > 50 µM
pKa [2]: 6.1
IC50 [3]: > 50 µM

CC(C)Oc1noc2c1CNCC2.Cl
IC50 [1]: 11 µM
pKa [2]: 7.5
IC50 [3]: 3.5 µM

CCOc1noc2c1CNCC2.Cl
pKa [4]: 7.6
IC50 [3]: 6 µM

COC(=O)C1=CCCNC1 [NORARECOLINE]
pKa [2]: 8.7
IC50 [3]: 30 µM

CCCOc1noc2c1CNCC2.Cl
IC50 [1]: 35 µM
pKa [2]: 7.6
IC50 [3]: 10 µM

C=C(Br)COc1noc2c1CNCC2.Cl
IC50 [1]: 22 µM
pKa [2]: 7.6
IC50 [3]: 13 µM

Cl.c1ccc(COc2noc3c2CNCC3)cc1
IC50 [1]: 48 µM
pKa [2]: 7.5
IC50 [3]: 32 µM

COC(=O)C1=CCCN(C)C1 [ARECOLINE]
pKa [2]: 7.8
